In brackets after ≈: the same amount, converted by molar mass.
Assays:
[1] = ref 41 (Scifinder); cited from earlier work
[2] = cited from earlier work
[3] = In vivo pharmacokinetic study, intravenous emulsion; parameters: species or system female Sprague Dawley rats; settings: rat
Procedure, shortened: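 Female Sprague Dawley rats (248–276 g; n = 6/group) received a tail-vein dose molar equivalent to 5 mg aripiprazole/kg. Vehicle: submicron emulsion (20% w/w MCT oil, 1.2% lecithin, 2% glycerol, water; 1 mg aripiprazole-equivalent/mL). K-EDTA blood was sampled at 5, 15, 30 min and 1–24 h. Acidified-acetonitrile plasma extracts with d8 internal standard were analysed by positive-ESI MRM. Two-compartment fit; trapezoidal AUC extrapolated to infinity; mean ± SEM.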

[4] = female, Sprague Dawley, plasma, iv, 5 mg/kg

| SMILES | Estimated pKa [1] | solubility in water [2] [µM] | clearance ([3]; female, Sprague Dawley, plasma, iv, 5 mg aripiprazole/kg (molar equivalent)) [mL/min/kg] | Vd [3, 4] [L/kg] | half-life [3, 4] [h] | AUC0?8 ([3]; i.v., molar equivalent to 5 mg aripiprazole/kg, n = 6, mean ± SEM) [nmol?h/L] |
| --- | --- | --- | --- | --- | --- | --- |
| O=C1CCc2ccccc2N1 [3,4-dihydro-2(1H)-quinolinone] | 14.6 |  |  |  |  |  |
| O=C1CCc2ccc(OCCCCN3CCN(c4cccc(Cl)c4Cl)CC3)cc2N1 [aripiprazole] |  | 9 (≈ 4.04 µg/mL) | 22.8 | 8.16 ± 0.75 | ~4.2 | 8176 ± 2647 |
